tested on: not listed separately; assay: Selectivity index, ratio of CC50 for MDCK cells to IC50 for chloroquine-resistant Plasmodium falciparum K1; type: functional; settings: not given
Summary of the method: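 Selectivity index computed as MTS-based CC50 on MDCK cells divided by IC50 against P. falciparum K1.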

| SMILES | Ratio CC50/IC50 |
| --- | --- |
| Cc1nc(NCCNc2ccnc3cc(Cl)ccc23)nc(-c2ccccc2[N+](=O)[O-])c1C(=O)OC(C)C | 22.9 |

tested on: Feline infectious peritonitis virus; assay: Antiviral activity against FIPV infected in cat CRFK cells assessed as inhibition of virus-induced cytopathic effect after 4 days by colorimetric formazan-based MTS assay; type: functional, cell-based; settings: Alphacoronavirus 1, CRFK, 96 h

| SMILES | EC50 |
| --- | --- |
| Cc1nc(NCCNc2ccnc3cc(Cl)ccc23)nc(-c2ccccc2[N+](=O)[O-])c1C(=O)OC(C)C | > 100 µM |

tested on: Coxsackievirus B4; assay: Antiviral activity against Coxsackie virus B4 infected in african green monkey Vero cells assessed as inhibition of virus-induced cytopathogenicity after 4 days; type: functional, organism-based; settings: Enterovirus B, 96 h
Summary of the method: (§1)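 Confluent HEL, Vero or HeLa monolayers were inoculated with 100 CCID50 of virus in the presence of varying concentrations of compound. Cytopathicity was scored when it reached completion in untreated, virus-infected control cultures.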

| SMILES | EC50 |
| --- | --- |
| Cc1nc(NCCNc2ccnc3cc(Cl)ccc23)nc(-c2ccccc2[N+](=O)[O-])c1C(=O)OC(C)C | > 20 µM |

tested on: MDCK; assay: Cytotoxicity against MDCK cells assessed as cell viability by colorimetric formazan-based MTS assay; parameters: species or system Canis lupus familiaris; settings: dog, mdck
Summary of the method: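 Cytotoxicity on MDCK cells; 50% cytotoxic concentration from cell viability measured by colorimetric formazan-based MTS assay.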

| SMILES | CC50 |
| --- | --- |
| Cc1nc(NCCNc2ccnc3cc(Cl)ccc23)nc(-c2ccccc2[N+](=O)[O-])c1C(=O)OC(C)C | 2.2 µM |

tested on: Plasmodium falciparum; assay: Resistant factor, ratio of IC50 for chloroquine-resistant Plasmodium falciparum K1 to IC50 for chloroquine-sensitive Plasmodium falciparum 3D7; type: functional; settings: not given
Summary of the method: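 Resistance factor computed as IC50 against K1 divided by IC50 against 3D7, both from the [3H]hypoxanthine incorporation assay.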

| SMILES | Ratio IC50 |
| --- | --- |
| Cc1nc(NCCNc2ccnc3cc(Cl)ccc23)nc(-c2ccccc2[N+](=O)[O-])c1C(=O)OC(C)C | 0.5555 |

tested on: not listed separately; assay: Cytotoxicity against african green monkey Vero cells assessed as minimum compound concentration required to causes microscopically detectable alteration of normal cell morphology; type: cell-based; settings: chlorocebus sabaeus
Summary of the method: (§2)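 Confluent, non-proliferating cell cultures were exposed to the compounds. The endpoint was the minimum concentration producing a microscopically detectable alteration of normal cell morphology.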

| SMILES | MCC |
| --- | --- |
| Cc1nc(NCCNc2ccnc3cc(Cl)ccc23)nc(-c2ccccc2[N+](=O)[O-])c1C(=O)OC(C)C | 100 µM |

tested on: Influenza A virus; assay: Antiviral activity against Influenza A virus H3N2 infected in MDCK cells assessed as inhibition of virus-induced cytopathogenicity after 4 days by colorimetric formazan-based MTS assay; type: functional, organism-based; settings: 96 h

| SMILES | EC50 |
| --- | --- |
| Cc1nc(NCCNc2ccnc3cc(Cl)ccc23)nc(-c2ccccc2[N+](=O)[O-])c1C(=O)OC(C)C | > 0.8 µM |

tested on: Mammalian orthoreovirus 1; assay: Antiviral activity against Reovirus-1 infected in african green monkey Vero cells assessed as inhibition of virus-induced cytopathogenicity after 4 days; type: functional, organism-based; settings: Mammalian orthoreovirus 1, Vero, 96 h; summary of the method: as §1

| SMILES | EC50 |
| --- | --- |
| Cc1nc(NCCNc2ccnc3cc(Cl)ccc23)nc(-c2ccccc2[N+](=O)[O-])c1C(=O)OC(C)C | > 20 µM |

tested on: not listed separately; assay: Cytotoxicity against MDCK cells assessed as minimum compound concentration required to causes microscopically detectable alteration of normal cell morphology; type: cell-based, Canis lupus familiaris; settings: dog; summary of the method: as §2

| SMILES | MCC |
| --- | --- |
| Cc1nc(NCCNc2ccnc3cc(Cl)ccc23)nc(-c2ccccc2[N+](=O)[O-])c1C(=O)OC(C)C | ≥ 800 nM |

tested on: Human immunodeficiency virus 1; assay: Antiviral activity against HIV1 infected in human CEM cells assessed as inhibition of virus-induced cytopathic effect after 4 days; type: functional, organism-based; settings: Human immunodeficiency virus 1, CCRF-CEM, 96 h
Summary of the method: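 CEM T-lymphocytes (~3 × 10^5 cells/ml) were infected with HIV-1 IIIB or HIV-2 ROD at ~100 CCID50, then immediately plated with a range of compound concentrations. Giant cell formation was scored microscopically after 4 days at 37 °C. Cytostatic activity was tested in parallel in uninfected CEM cells.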

| SMILES | EC50 |
| --- | --- |
| Cc1nc(NCCNc2ccnc3cc(Cl)ccc23)nc(-c2ccccc2[N+](=O)[O-])c1C(=O)OC(C)C | > 10 µM |

tested on: Vesicular stomatitis virus; assay: Antiviral activity against Vesicular stomatitis virus infected in HeLa cells assessed as inhibition of virus-induced cytopathogenicity after 4 days; type: functional, organism-based; settings: 96 h
Summary of the method: (§3)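 Confluent HEL or HeLa monolayers infected with 100 CCID50 of virus in the presence of varying compound concentrations.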

| SMILES | EC50 |
| --- | --- |
| Cc1nc(NCCNc2ccnc3cc(Cl)ccc23)nc(-c2ccccc2[N+](=O)[O-])c1C(=O)OC(C)C | > 100 µM |

tested on: Coxsackievirus B4; assay: Antiviral activity against Coxsackie virus B4 infected in human HeLa cells assessed as inhibition of virus-induced cytopathogenicity after 4 days; type: functional, organism-based; settings: Enterovirus B, 96 h; summary of the method: as §1

| SMILES | EC50 |
| --- | --- |
| Cc1nc(NCCNc2ccnc3cc(Cl)ccc23)nc(-c2ccccc2[N+](=O)[O-])c1C(=O)OC(C)C | > 100 µM |

tested on: Human respirovirus 3; assay: Antiviral activity against Parainfluenza-3 virus infected in african green monkey Vero cells assessed as inhibition of virus-induced cytopathogenicity after 4 days; type: functional, organism-based; settings: Human respirovirus 3, Vero, 96 h; summary of the method: as §1

| SMILES | EC50 |
| --- | --- |
| Cc1nc(NCCNc2ccnc3cc(Cl)ccc23)nc(-c2ccccc2[N+](=O)[O-])c1C(=O)OC(C)C | > 20 µM |

tested on: Human alphaherpesvirus 2; assay: Antiviral activity against HSV2 G infected in HEL cells assessed as inhibition of virus-induced cytopathogenicity after 4 days; type: functional, organism-based; settings: Human alphaherpesvirus 2, strain G, 96 h; summary of the method: as §1

| SMILES | EC50 |
| --- | --- |
| Cc1nc(NCCNc2ccnc3cc(Cl)ccc23)nc(-c2ccccc2[N+](=O)[O-])c1C(=O)OC(C)C | > 100 µM |

tested on: Vesicular stomatitis virus; assay: Antiviral activity against Vesicular stomatitis virus infected in HEL cells assessed as inhibition of virus-induced cytopathogenicity after 4 days; type: functional, organism-based; settings: 96 h; summary of the method: as §3

| SMILES | EC50 |
| --- | --- |
| Cc1nc(NCCNc2ccnc3cc(Cl)ccc23)nc(-c2ccccc2[N+](=O)[O-])c1C(=O)OC(C)C | > 20 µM |

tested on: HeLa; assay: Cytotoxicity against human HeLa cells assessed as cell viability by colorimetric formazan-based MTS assay; settings: not given

| SMILES | CC50 |
| --- | --- |
| Cc1nc(NCCNc2ccnc3cc(Cl)ccc23)nc(-c2ccccc2[N+](=O)[O-])c1C(=O)OC(C)C | 24.4 µM |

tested on: Felid alphaherpesvirus 1; assay: Antiviral activity against Feline herpesvirus infected in cat CRFK cells assessed as inhibition of virus-induced cytopathic effect after 4 days by colorimetric formazan-based MTS assay; type: functional, organism-based; settings: Felid alphaherpesvirus 1, CRFK, 96 h

| SMILES | EC50 |
| --- | --- |
| Cc1nc(NCCNc2ccnc3cc(Cl)ccc23)nc(-c2ccccc2[N+](=O)[O-])c1C(=O)OC(C)C | > 100 µM |

tested on: Human alphaherpesvirus 3; assay: Antiviral activity against […] expressing thymidine kinase infected in HEL cells assessed as reduction of virus plaque formation after 4 days; type: functional, cell-based; settings: Human alphaherpesvirus 3, strain Oka vaccine, 96 h

| SMILES | EC50 |
| --- | --- |
| Cc1nc(NCCNc2ccnc3cc(Cl)ccc23)nc(-c2ccccc2[N+](=O)[O-])c1C(=O)OC(C)C | > 20 µM |
